Data from ChEMBL document CHEMBL2062483, “Design of Bcl-2 and Bcl-xL inhibitors with subnanomolar binding affinities based upon a new scaffold” (J Med Chem, 2012).
pIC50, pKi: −log10 of the molar value. Activity calls are given as the source filed them. No cut-off for these calls is given here.

Test system: not listed separately
Test: Growth inhibition of human NCI-H146 cells after 4 days by WST8 assay
Assay type: functional, cell-based
Settings: NCI-H146, 96 h
For `CN(C)CC[C@H](CSc1ccccc1)Nc1ccc(S(N)(=O)=O)cc1[N+](=O)[O-]`, the pIC50 was < 5.00.
For `CN(C)CC[C@H](CSc1ccccc1)Nc1ccc(S(=O)(=O)Nc2ccc(N3CCN(Cc4ccccc4-c4ccc(Cl)cc4)CC3)cc2)cc1[N+](=O)[O-]`, the pIC50 was < 5.00.
For `CN(C)CC[C@H](CSc1ccccc1)Nc1ccc(S(=O)(=O)Nc2ccc(-c3cn(-c4cccc(-c5c(-c6ccc(Cl)cc6)cn(CC[C@H](O)CO)c5C(=O)NCCCN5CCN(C)CC5)c4)nn3)cc2)cc1[N+](=O)[O-]`, the pIC50 was < 5.00.
With `CN(C)CC[C@H](CSc1ccccc1)Nc1ccc(S(=O)(=O)Nc2ccc(N3CCN(c4cccc(-c5cn(C)cc5-c5ccc(Cl)cc5)c4)CC3)cc2)cc1[N+](=O)[O-]` the pIC50 was < 5.00.

Test system: not listed separately
Test: Cytotoxicity against human NCI-H146 cells assessed as cell death at 300 nM after 24 hrs by trypan blue assay
Assay type: functional
Settings: not given
Outline: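 H146 human small cell lung cancer line, grown in RPMI-1640 with 10% FBS, exposed to compound for 24 h. Cells then harvested and stained with trypan blue. Blue-stained or morphologically unhealthy cells counted as dead, with at least 100 cells scored per sample.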
With `CCc1c(-c2ccc(Cl)cc2)c(-c2cccc(N3CCN(c4ccc(NS(=O)(=O)c5ccc(N[C@H](CCN(C)C)CSc6ccccc6)c([N+](=O)[O-])c5)cc4)CC3)c2)c(C(=O)O)n1C` the Activity was >70%.

Test system: NCI-H146
Test: Induction of apoptosis in human NCI-H146 cells assessed as PARP cleavage at 100 nM after 24 hrs by Western blot analysis
Assay type: functional, cell-based
Settings: not given
Outline: (§1)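 H146 cells treated 24 h, lysed on ice 20 min in RIPA buffer (1% NP40, 0.5% Na-deoxycholate, 0.1% SDS in PBS) with 1 μmol/L PMSF and protease inhibitors. Lysates cleared, protein quantified, run on 4–20% SDS-PAGE, blotted to PVDF, blocked in 5% milk. Rabbit anti-PARP and anti-caspase-3, GAPDH loading control; HRP secondary with chemiluminescent detection.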
In the case of `CCc1c(-c2ccc(Cl)cc2)c(-c2cccc(N3CCN(c4ccc(NS(=O)(=O)c5ccc(N[C@H](CCN(C)C)CSc6ccccc6)c([N+](=O)[O-])c5)cc4)CC3)c2)c(C(=O)O)n1C`, the Activity was “Active”.

Target: Apoptosis regulator Bcl-2 (Homo sapiens, UniProt P10415)
Sequence (P10415 whole entry): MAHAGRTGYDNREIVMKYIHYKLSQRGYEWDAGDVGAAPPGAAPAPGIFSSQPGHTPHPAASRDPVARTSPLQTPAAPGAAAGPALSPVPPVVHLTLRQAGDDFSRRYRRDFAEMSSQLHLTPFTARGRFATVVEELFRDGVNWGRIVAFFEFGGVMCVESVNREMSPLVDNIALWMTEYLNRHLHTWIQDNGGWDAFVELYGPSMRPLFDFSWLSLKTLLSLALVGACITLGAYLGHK
Test: Binding affinity to N-terminus 6X His-tagged human Bcl2 expressed in Escherichia coli BL21 (DE3) cells after 2 hrs by fluorescence polarization assay
Settings: not given
Outline: (§2)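 Competitive FP binding: serially diluted inhibitor in DMSO added to preincubated protein/fluorescent probe complex, 2 h at room temperature with gentle shaking. Final protein/probe: Bcl-2 1.5 nM/1 nM; Bcl-xL 10 nM/2 nM; Mcl-1 20 nM/2 nM. IC50 from nonlinear regression; Ki calculated from IC50, probe Kd and protein/probe concentrations.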
With `CN(C)CC[C@H](CSc1ccccc1)Nc1ccc(S(N)(=O)=O)cc1[N+](=O)[O-]` the pIC50 was < 4.00.
`CN(C)CC[C@H](CSc1ccccc1)Nc1ccc(S(=O)(=O)Nc2ccc(N3CCN(Cc4ccccc4-c4ccc(Cl)cc4)CC3)cc2)cc1[N+](=O)[O-]` showed a pIC50 of 7.07 and a pKi of 7.66.
With `CN(C)CC[C@H](CSc1ccccc1)Nc1ccc(S(=O)(=O)Nc2ccc(-c3cn(-c4cccc(-c5c(-c6ccc(Cl)cc6)cn(CC[C@H](O)CO)c5C(=O)NCCCN5CCN(C)CC5)c4)nn3)cc2)cc1[N+](=O)[O-]` the pIC50 was 8.85 and the pKi was > 9.22.
With `CN(C)CC[C@H](CSc1ccccc1)Nc1ccc(S(=O)(=O)Nc2ccc(N3CCN(c4cccc(-c5cn(C)cc5-c5ccc(Cl)cc5)c4)CC3)cc2)cc1[N+](=O)[O-]` the pIC50 was 7.08 and the pKi was 7.68.

Test system: NCI-H1417
Test: Growth inhibition of human NCI-H1417 cells after 4 days by WST8 assay
Assay type: functional, cell-based
Settings: NCI-H1417, 96 h
For `CN(C)CC[C@H](CSc1ccccc1)Nc1ccc(S(N)(=O)=O)cc1[N+](=O)[O-]`, the pIC50 was < 5.00.
For `CN(C)CC[C@H](CSc1ccccc1)Nc1ccc(S(=O)(=O)Nc2ccc(N3CCN(Cc4ccccc4-c4ccc(Cl)cc4)CC3)cc2)cc1[N+](=O)[O-]`, the pIC50 was < 5.00.
For `CN(C)CC[C@H](CSc1ccccc1)Nc1ccc(S(=O)(=O)Nc2ccc(-c3cn(-c4cccc(-c5c(-c6ccc(Cl)cc6)cn(CC[C@H](O)CO)c5C(=O)NCCCN5CCN(C)CC5)c4)nn3)cc2)cc1[N+](=O)[O-]`, the pIC50 was < 5.00.
For `CN(C)CC[C@H](CSc1ccccc1)Nc1ccc(S(=O)(=O)Nc2ccc(N3CCN(c4cccc(-c5cn(C)cc5-c5ccc(Cl)cc5)c4)CC3)cc2)cc1[N+](=O)[O-]`, the pIC50 was < 5.00.

Target: Bcl-2-like protein 1 (Homo sapiens, UniProt Q07817)
Sequence (Q07817 whole entry): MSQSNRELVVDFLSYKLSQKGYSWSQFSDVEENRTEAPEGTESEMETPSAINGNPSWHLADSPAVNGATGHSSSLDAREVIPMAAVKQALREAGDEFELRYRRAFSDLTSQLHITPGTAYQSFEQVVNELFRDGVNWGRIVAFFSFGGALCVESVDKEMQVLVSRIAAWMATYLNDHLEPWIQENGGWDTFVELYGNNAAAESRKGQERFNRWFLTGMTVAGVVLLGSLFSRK
Test: Binding affinity to N-terminus 8X His-tagged human Bcl-xL expressed in Escherichia coli BL21 (DE3) cells after 2 hrs by fluorescence polarization assay
Settings: not given
Outline: as §2
With `CCc1c(-c2ccc(Cl)cc2)c(-c2cccc(N3CCN(c4ccc(NS(=O)(=O)c5ccc(N[C@H](CCN(C)C)CSc6ccccc6)c([N+](=O)[O-])c5)cc4)CC3)c2)c(C(=O)O)n1C` the pIC50 was 8.12 and the pKi was > 9.00.
Work on `CN(C)CC[C@H](CSc1ccccc1)Nc1ccc(S(N)(=O)=O)cc1[N+](=O)[O-]` yielded a pIC50 of 3.62 and a pKi of 4.12.
For `CN(C)CC[C@H](CSc1ccccc1)Nc1ccc(S(=O)(=O)Nc2ccc(N3CCN(Cc4ccccc4-c4ccc(Cl)cc4)CC3)cc2)cc1[N+](=O)[O-]`, the pIC50 was 7.05 and the pKi was 7.61.
With `CN(C)CC[C@H](CSc1ccccc1)Nc1ccc(S(=O)(=O)Nc2ccc(-c3cn(-c4cccc(-c5c(-c6ccc(Cl)cc6)cn(CC[C@H](O)CO)c5C(=O)NCCCN5CCN(C)CC5)c4)nn3)cc2)cc1[N+](=O)[O-]` the pIC50 was 8.32 and the pKi was > 9.00.
Molecule `CN(C)CC[C@H](CSc1ccccc1)Nc1ccc(S(=O)(=O)Nc2ccc(N3CCN(c4cccc(-c5cn(C)cc5-c5ccc(Cl)cc5)c4)CC3)cc2)cc1[N+](=O)[O-]` has a pIC50 of 7.46 and a pKi of 8.08.

Test system: NCI-H146
Test: Cytotoxicity against human NCI-H146 cells assessed as cell death at 30 to 100 nM after 24 hrs by trypan blue assay
Assay type: functional, cell-based
Settings: not given
Outline: (§3)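 H146 cells exposed to compound for 24 h, then harvested and stained with trypan blue. Cells staining blue or looking morphologically unhealthy were scored dead; at least 100 cells counted per sample.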
In the case of `CCc1c(-c2ccc(Cl)cc2)c(-c2cccc(N3CCN(c4ccc(NS(=O)(=O)c5ccc(N[C@H](CCN(C)C)CSc6ccccc6)c([N+](=O)[O-])c5)cc4)CC3)c2)c(C(=O)O)n1C`, the Activity was “Active”.

Target: Induced myeloid leukemia cell differentiation protein Mcl-1 (Homo sapiens, UniProt Q07820)
Sequence (Q07820 whole entry): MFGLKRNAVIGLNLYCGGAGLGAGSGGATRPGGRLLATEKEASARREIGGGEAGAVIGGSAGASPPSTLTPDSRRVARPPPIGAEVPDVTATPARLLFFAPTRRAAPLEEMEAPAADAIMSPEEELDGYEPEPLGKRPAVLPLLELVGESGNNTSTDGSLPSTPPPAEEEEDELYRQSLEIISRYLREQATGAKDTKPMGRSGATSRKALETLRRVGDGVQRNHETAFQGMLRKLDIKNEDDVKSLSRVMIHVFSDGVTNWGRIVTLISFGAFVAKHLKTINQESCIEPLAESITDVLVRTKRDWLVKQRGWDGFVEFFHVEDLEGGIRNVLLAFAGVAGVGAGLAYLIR
Test: Binding affinity to N-terminus 8X His-tagged human Mcl1 expressed in Escherichia coli BL21 (DE3) cells after 2 hrs by fluorescence polarization assay
Settings: not given
Outline: as §2
In the case of `CCc1c(-c2ccc(Cl)cc2)c(-c2cccc(N3CCN(c4ccc(NS(=O)(=O)c5ccc(N[C@H](CCN(C)C)CSc6ccccc6)c([N+](=O)[O-])c5)cc4)CC3)c2)c(C(=O)O)n1C`, the pIC50 was < 5.70.
With `CN(C)CC[C@H](CSc1ccccc1)Nc1ccc(S(N)(=O)=O)cc1[N+](=O)[O-]` the pIC50 was < 4.00.
With `CN(C)CC[C@H](CSc1ccccc1)Nc1ccc(S(=O)(=O)Nc2ccc(N3CCN(Cc4ccccc4-c4ccc(Cl)cc4)CC3)cc2)cc1[N+](=O)[O-]` the pIC50 was < 5.00.
For `CN(C)CC[C@H](CSc1ccccc1)Nc1ccc(S(=O)(=O)Nc2ccc(-c3cn(-c4cccc(-c5c(-c6ccc(Cl)cc6)cn(CC[C@H](O)CO)c5C(=O)NCCCN5CCN(C)CC5)c4)nn3)cc2)cc1[N+](=O)[O-]`, the pIC50 was < 5.00.
In the case of `CN(C)CC[C@H](CSc1ccccc1)Nc1ccc(S(=O)(=O)Nc2ccc(N3CCN(c4cccc(-c5cn(C)cc5-c5ccc(Cl)cc5)c4)CC3)cc2)cc1[N+](=O)[O-]`, the pIC50 was < 5.70.

Test system: NCI-H146
Test: Induction of apoptosis in human NCI-H146 cells assessed as caspase 3 cleavage at 100 nM after 24 hrs by Western blot analysis
Assay type: functional, cell-based
Settings: not given
Outline: as §1
For `CCc1c(-c2ccc(Cl)cc2)c(-c2cccc(N3CCN(c4ccc(NS(=O)(=O)c5ccc(N[C@H](CCN(C)C)CSc6ccccc6)c([N+](=O)[O-])c5)cc4)CC3)c2)c(C(=O)O)n1C`, the Activity was “Active”.

Test system: NCI-H146
Test: Cytotoxicity against human NCI-H146 cells assessed as cell death after 24 hrs by trypan blue assay
Assay type: functional, cell-based
Settings: not given
Outline: as §3
In the case of `CCc1c(-c2ccc(Cl)cc2)c(-c2cccc(N3CCN(c4ccc(NS(=O)(=O)c5ccc(N[C@H](CCN(C)C)CSc6ccccc6)c([N+](=O)[O-])c5)cc4)CC3)c2)c(C(=O)O)n1C`, the Activity was “Dose-dependent effect”.
